Measured values taken from ChEMBL document CHEMBL4330067, “Synthesis and mechanistic studies of diketo acids and their bioisosteres as potential antibacterial agents” (Eur J Med Chem, 2019).
Converted amounts (≈) assume the structure as drawn. The source made the active and inactive calls. The calls are words filed in the database; no cut-off is given here.

Assays:
Enterococcus faecalis [1] = test: Antibacterial activity against Enterococcus faecalis MTCC 439 after 24 hrs by broth dilution assay; assay type: functional; conditions: MTCC 439, 24 h
Outline: (§1)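 Broth dilution per NCCLS in nutrient broth, serial dilutions 1000 to 7.8 µg/mL, DMSO below 4% final. Inoculum approx. 2.5×10⁶ cells/mL, 37 °C with shaking at 150 rpm for 24 h. MIC taken as the lowest concentration with no visible growth. Ciprofloxacin served as positive control.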

Streptococcus pneumoniae [2] = test: Antibacterial activity against Streptococcus pneumoniae MTCC 655 after 24 hrs by broth dilution assay; assay type: functional; conditions: MTCC 655, 24 h; outline: as §1
Escherichia coli [3] = test: Antibacterial activity against Escherichia coli MRAE32 after overnight incubation; assay type: functional
Outline: (§2)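 Multidrug-resistant E. coli isolates in Luria broth, test range 8 to 1024 µg/mL (ciprofloxacin 0.49 to 63.3 µg/mL). Inoculum 10 µL of a 1000-fold diluted 0.1 OD600 culture, incubated overnight at 37 °C. OD read at 600 nm. % inhibition = (a−b)/a×100, with media and compound-colour blanks subtracted.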

Klebsiella pneumoniae = test: Antibacterial activity against Klebsiella pneumoniae ATCC 700603 after 24 hrs by broth dilution assay; assay type: functional; conditions: Klebsiella pneumoniae, 700603, 24 h; outline: as §1
Escherichia coli [4] = test: Antibacterial activity against Escherichia coli MRAE26 after overnight incubation; assay type: functional; outline: as §2
Salmonella typhimurium = test: Antibacterial activity against Salmonella typhimurium MTCC 3224 after 24 hrs by broth dilution assay; assay type: functional, Salmonella enterica subsp. enterica serovar Typhimurium; conditions: Salmonella enterica, MTCC 3224, 24 h; outline: as §1
Escherichia coli [5] = test: Antibacterial activity against Escherichia coli MRA11 after overnight incubation; assay type: functional; conditions: for MIC: Escherichia coli, MRA11; outline: as §2
Escherichia coli [6] = test: Antibacterial activity against Escherichia coli MRC17 after overnight incubation; assay type: functional; conditions: for MIC: Escherichia coli, MRC17; outline: as §2
Escherichia coli [7] = test: Antibacterial activity against Escherichia coli MROB11 after overnight incubation; assay type: functional; outline: as §2
Escherichia coli [8] = test: Antibacterial activity against Escherichia coli MRAE44 after overnight incubation; assay type: functional; outline: as §2
Escherichia coli [9] = test: Antibacterial activity against Escherichia coli MRC24 after overnight incubation; assay type: functional; outline: as §2
Escherichia coli [10] = test: Antibacterial activity against Escherichia coli MRAE33 after overnight incubation; assay type: functional; outline: as §2
CHO [11] = test: Cytotoxicity against CHO cells at 300 ug/mL after 48 hrs by MTT assay; assay type: cell-based, Cricetulus griseus; conditions: chinese hamster
Outline: (§3)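 MTT assay: cells maintained in DMEM with 10% FBS and penicillin/streptomycin at 37 °C, 5% CO2. Seeded at approx. 2×10⁴ cells/well, 24 h before treatment, then exposed to 10 to 400 µg/mL for 48 h at 37 °C. MTT (5 mg/mL stock in PBS) added for 4 h, formazan dissolved in DMSO, A570 read. Triplicate wells; viability given relative to untreated cells.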

Escherichia coli [12] = test: Antibacterial activity against Escherichia coli MRC17 at 512 ug/mL after 24 hrs by broth dilution assay relative to control; assay type: functional; outline: as §2
[13] = Cytotoxicity against CHO cells assessed as cell viability at 100 ug/mL after 48 hrs by MTT assay relative to control; assay type: cell-based, Cricetulus griseus; conditions: chinese hamster, read-out: Activity; outline: as §3
Escherichia coli [14] = test: Synergistic antibacterial activity against Escherichia coli MRA11 after 18 hrs in presence of ciprofloxacin by checkerboard method; assay type: functional; conditions: MRA11, 18 h
Outline: (§4)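 Checkerboard combination with ciprofloxacin in Mueller-Hinton broth: compound 1024 to 16 µg/mL crossed with ciprofloxacin 128 to 2 µg/mL. Inoculum 5×10⁵ CFU/mL suspension, 18 h at 37 °C. Fractional inhibitory concentration index derived from the combination.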

[15] = Inhibition of human methionine aminopeptidase 1B using Met-AMC as substrate by Dixon method
Outline: (§5)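 Purified MetAP at 4 µM in 50 mM HEPES with 150 mM KCl and CoCl2 at 3 molar equivalents of enzyme. pH 7.5 for SpMetAP1a and EfMetAP1a, pH 8.0 for HsMetAP1b. Substrate L-Met-AMC at 50, 100 and 150 µM. Compounds (10 mM DMSO stocks) tested over 1 to 120 µM for % inhibition; Ki by Dixon method.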

Escherichia coli [16] = test: Synergistic antibacterial activity against Escherichia coli MRAE33 assessed as fractional inhibitory concentration index after 18 hrs in presence of ciprofloxacin by checkerboard method; assay type: functional; outline: as §4
Escherichia coli [17] = test: Synergistic antibacterial activity against Escherichia coli MRAE33 assessed as ciprofloxacin MIC at 16 to 1024 ug/mL after 18 hrs by checkerboard method; assay type: functional; conditions: MRAE33, 18 h; outline: as §4
Escherichia coli [18] = test: Synergistic antibacterial activity against Escherichia coli MRC17 assessed as fractional inhibitory concentration index after 18 hrs in presence of ciprofloxacin by checkerboard method; assay type: functional
Outline: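 Checkerboard combination against MDR E. coli. Test agent gradient 1024–16 µg/mL crossed with ciprofloxacin 128–2 µg/mL in Mueller-Hinton broth. Wells were inoculated with a 5 × 10⁵ CFU/mL suspension and incubated 18 h at 37 °C. Interaction was expressed as the fractional inhibitory concentration index (FICI).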

Escherichia coli [19] = test: Antibacterial activity against Escherichia coli MRAE26 at 1024 ug/mL after 24 hrs by broth dilution assay relative to control; assay type: functional; outline: as §2
Escherichia coli [20] = test: Synergistic antibacterial activity against Escherichia coli MRA11 assessed as ciprofloxacin MIC at 16 to 1024 ug/mL after 18 hrs by checkerboard method; assay type: functional; conditions: MRA11, 18 h; outline: as §4
Escherichia coli [21] = test: Antibacterial activity against Escherichia coli ATCC 25922 after 24 hrs by broth dilution assay; assay type: functional; conditions: ATCC 25922, 24 h; outline: as §1
Escherichia coli [22] = test: Synergistic antibacterial activity against Escherichia coli MRAE33 after 18 hrs in presence of ciprofloxacin by checkerboard method; assay type: functional; conditions: MRAE33, 18 h; outline: as §4
Escherichia coli [23] = test: Synergistic antibacterial activity against Escherichia coli MRA11 assessed as fractional inhibitory concentration index after 18 hrs in presence of ciprofloxacin by checkerboard method; assay type: functional; outline: as §4
CHO [24] = test: Cytotoxicity against CHO cells at 50 ug/mL after 48 hrs by MTT assay; assay type: cell-based, Cricetulus griseus; conditions: chinese hamster; outline: as §3
Escherichia coli [25] = test: Antibacterial activity against Escherichia coli MRAE33 at 1024 ug/mL after 24 hrs by broth dilution assay relative to control; assay type: functional; outline: as §2
Escherichia coli [26] = test: Antibacterial activity against Escherichia coli MRAE44 at 1024 ug/mL after 24 hrs by broth dilution assay; assay type: functional, organism-based; outline: as §2
Escherichia coli [27] = test: Antibacterial activity against Escherichia coli MROB11 at 512 ug/mL after 24 hrs by broth dilution assay relative to control; assay type: functional; outline: as §2
[28] = Inhibition of Mycobacterium tuberculosis methionine aminopeptidase 1C using Met-AMC as substrate by Dixon method
Pseudomonas aeruginosa = test: Antibacterial activity against Pseudomonas aeruginosa MTCC 2453 after 24 hrs by broth dilution assay; assay type: functional; conditions: MTCC 2453, 24 h; outline: as §1
Streptococcus pneumoniae [29] = test: Inhibition of Streptococcus pneumoniae methionine aminopeptidase 1A at 100 uM using Met-AMC as substrate relative to control; outline: as §5
Escherichia coli [30] = test: Antibacterial activity against Escherichia coli MRAE32 at 512 ug/mL after 24 hrs by broth dilution assay relative to control; assay type: functional; outline: as §2
Escherichia coli [31] = test: Antibacterial activity against Escherichia coli MRA11 at 512 ug/mL after 24 hrs by broth dilution assay relative to control; assay type: functional; outline: as §2
[32] = test system: Mycobacterium tuberculosis; test: Inhibition of Mycobacterium tuberculosis methionine aminopeptidase 1C at 100 uM using Met-AMC as substrate relative to control
Outline: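 Purified MtMetAP1c (4 µM) in 50 mM Hepes pH 7.5 with 150 mM KCl and CoCl2 at three molar equivalents of enzyme. Substrate was L-Met-AMC at 50, 100 or 150 µM. Compounds came from 10 mM DMSO stocks. Percent inhibition was taken against the uninhibited control.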

[33] = Inhibition of Streptococcus pneumoniae methionine aminopeptidase 1A using Met-AMC as substrate by Dixon method; outline: as §5
Homo sapiens = organism: Homo sapiens; test: Inhibition of human methionine aminopeptidase 1B at 100 uM using Met-AMC as substrate relative to control; outline: as §5
Escherichia coli [34] = test: Antibacterial activity against Escherichia coli MRC24 at 512 ug/mL after 24 hrs by broth dilution assay relative to control; assay type: functional; outline: as §2
Enterococcus faecalis [35] = test: Inhibition of Enterococcus faecalis methionine aminopeptidase 1A at 100 uM using Met-AMC as substrate relative to control; outline: as §5
Escherichia coli [36] = test: Synergistic antibacterial activity against Escherichia coli MRC17 after 18 hrs in presence of ciprofloxacin by checkerboard method; assay type: functional; conditions: MRC17, 18 h; outline: as §4
[37] = Inhibition of Enterococcus faecalis methionine aminopeptidase 1A using Met-AMC as substrate by Dixon method; outline: as §5
Escherichia coli [38] = test: Synergistic antibacterial activity against Escherichia coli MRC17 assessed as ciprofloxacin MIC at 16 to 1024 ug/mL after 18 hrs by checkerboard method; assay type: functional; conditions: MRC17, 18 h; outline: as §4

O=C(O)c1cn(C2CC2)c2cc(N3CCNCC3)c(F)cc2c1=O [CIPROFLOXACIN]
MIC (Enterococcus faecalis [1]): 0.0625 µg/mL (≈ 0.189 µM) | MIC (Streptococcus pneumoniae [2]): 0.312 µg/mL (≈ 0.942 µM) | ICmax (Escherichia coli [3]): 63.3 µg/mL | MIC (Klebsiella pneumoniae): 0.25 µg/mL (≈ 0.754 µM) | ICmax (Escherichia coli [4]): 1.975 µg/mL | MIC (Salmonella typhimurium): 0.0156 µg/mL (≈ 0.0471 µM) | ICmax (Escherichia coli [5]): 63.3 µg/mL | MIC (Escherichia coli [5]): 128 µg/mL (≈ 386 µM) | ICmax (Escherichia coli [6]): 63.3 µg/mL | MIC (Escherichia coli [6]): 128 µg/mL (≈ 386 µM) | ICmax (Escherichia coli [7]): 1.975 µg/mL | ICmax (Escherichia coli [8]): 63.3 µg/mL | ICmax (Escherichia coli [9]): 1.975 µg/mL | ICmax (Escherichia coli [10]): 7.9 µg/mL

COC(=O)[C@@H](C)NC(=O)/C(O)=C/C(=O)c1oc2ccc(Br)cc2c1C
MIC (Enterococcus faecalis [1]): 31.2 µg/mL (≈ 76.2 µM) | Activity (CHO [11]): Toxic | Activity (Escherichia coli [12]): 60% | viability at 48 h, 100 ug/mL [13]: 50% | MIC (Streptococcus pneumoniae [2]): 62.5 µg/mL (≈ 152 µM) | MIC (Escherichia coli [14]): 1020 µg/mL | Ki [15]: 22.1 µM | fractional inhibitory concentration index (FICI) (Escherichia coli [16]): 1.0156 | ICmax (Escherichia coli [3]): 512 µg/mL | MIC (Escherichia coli [17]): 2 µg/mL | fractional inhibitory concentration index (FICI) (Escherichia coli [18]): 1.5 | Activity (Escherichia coli [19]): 54% | MIC (Escherichia coli [20]): 128 µg/mL | MIC (Klebsiella pneumoniae): 500 µg/mL (≈ 1220 µM) | MIC (Escherichia coli [21]): 62.5 µg/mL (≈ 152 µM) | ICmax (Escherichia coli [4]): 1024 µg/mL | MIC (Salmonella typhimurium): 500 µg/mL (≈ 1220 µM) | MIC (Escherichia coli [22]): 16 µg/mL | ICmax (Escherichia coli [5]): 512 µg/mL | MIC (Escherichia coli [5]): 1020 µg/mL (≈ 2500 µM) | ICmax (Escherichia coli [6]): 512 µg/mL | MIC (Escherichia coli [6]): 1020 µg/mL (≈ 2500 µM) | fractional inhibitory concentration index (FICI) (Escherichia coli [23]): 2 | Activity (CHO [24]): Non-Toxic | Activity (Escherichia coli [25]): 50% | ICmax (Escherichia coli [7]): 512 µg/mL | Activity (Escherichia coli [26]): Active | Activity (Escherichia coli [27]): 87% | Ki [28]: 17.6 µM | MIC (Pseudomonas aeruginosa): 125 µg/mL (≈ 305 µM) | ICmax (Escherichia coli [8]): 1024 µg/mL | inhibition (Streptococcus pneumoniae [29]): 97.4% | ICmax (Escherichia coli [9]): 512 µg/mL | Activity (Escherichia coli [30]): 88% | Activity (Escherichia coli [31]): 65% | inhibition [32]: 99.6% | Ki [33]: 8.78 µM | inhibition (Homo sapiens): 89.1% | Activity (Escherichia coli [34]): 76% | inhibition (Enterococcus faecalis [35]): 93.9% | MIC (Escherichia coli [36]): 1020 µg/mL | Ki [37]: 10.4 µM | MIC (Escherichia coli [38]): 64 µg/mL | ICmax (Escherichia coli [10]): 512 µg/mL | MIC (Escherichia coli [10]; Escherichia coli, MRAE33): 1020 µg/mL (≈ 2500 µM)
